Rows were chosen to be rich in hits. Some 1.7% of all compounds tested hit in one or more screens of this group.
M5 antag: CHRM5 antagonism in calcium assay; inhibition, % at 3 µM; P08912; 360,000 tested, 0.59% active; AID 624040; CHO-hM5 cells, Fluo-8 calcium fluorescence, ACh EC80;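 active = inhibition above a per-plate cutoff, the mean of that plate's test compounds plus 3 SD, cut at about 27% in these data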;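 note: 0% = acetylcholine EC80 with DMSO and 100% = DMSO without agonist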
Target sequence (P08912 whole entry, looked up): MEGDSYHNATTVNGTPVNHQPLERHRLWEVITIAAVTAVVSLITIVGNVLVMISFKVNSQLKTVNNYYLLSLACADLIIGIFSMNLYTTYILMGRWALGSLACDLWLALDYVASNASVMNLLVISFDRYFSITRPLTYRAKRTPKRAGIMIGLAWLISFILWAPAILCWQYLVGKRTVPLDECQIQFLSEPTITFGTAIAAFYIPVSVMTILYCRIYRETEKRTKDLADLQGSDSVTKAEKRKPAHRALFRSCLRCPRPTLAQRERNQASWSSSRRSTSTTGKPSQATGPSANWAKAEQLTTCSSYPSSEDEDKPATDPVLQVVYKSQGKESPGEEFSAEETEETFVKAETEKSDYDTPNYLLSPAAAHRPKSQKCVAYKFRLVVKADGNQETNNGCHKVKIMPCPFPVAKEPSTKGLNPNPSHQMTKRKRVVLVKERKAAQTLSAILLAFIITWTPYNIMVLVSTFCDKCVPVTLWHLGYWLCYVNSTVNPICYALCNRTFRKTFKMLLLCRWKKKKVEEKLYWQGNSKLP
CHRM5 agonist: agonists of human muscarinic M5 receptor (CHRM5) | P08912 | CHO-K1 hM5 cells, Fluo-8 calcium fluorescence; 0% DMSO wells, 100% maximal acetylcholine response | activation, % at 3 µM | 360,000 tested, 0.19% active;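 active = activation above the run's mean over test compounds plus 3 SD, cut at about 23% in these data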;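 note: signal is peak over basal fluorescence ratio across the kinetic read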
CHO-K1 Ca PAM: counter-screen for M1 PAMs: effect in parental CHO-K1 cells; 360,000 tested, 0.02% active; AID 602247; activation, % at 3 µM; ATP EC20, Fluo-8 calcium fluorescence; 0% at ATP EC20, 100% at ATP max;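 active = activation above the run cutoff, the mean activation of all test compounds plus 3 SD, cut at about 40% in these data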;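 note: peak over basal fluorescence ratio in a 140 s read after ATP addition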
M5 PAM: potentiates acetylcholine response at human M5 receptor. P08912. CHO-K1 hM5, Fluo-8 calcium, ACh EC20 PAM; 0% = ACh EC20, 100% = ACh EC100. activation, % at 3 µM. 360,000 tested, 0.3% active. AID 624038;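 active = activation above the run cutoff, the mean activation of all test compounds plus 3 SD, cut at about 18% in these data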
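Test system: CHO-K1 hM5 cells / Doses: single-point, 3 µM nominal / Times: Post-acetylcholine fluorescence recording 140 s / Technique: Fluo-8 calcium fluorescence / Measure: Max/basal fluorescence ratio as % of EC20–EC100 ACh window / Benchmarks: low control EC20 acetylcholine (0%), high control EC100 acetylcholine (100%) / Replicates: one well per compound, no replicates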
CHO-K1 Ca ag: nonselective activator or artifact in parental CHO-K1 cells; Fluo-8 calcium fluorescence; scaled to maximal ATP response, vehicle zero; 360,000 tested, 0.48% active; activation, % at 3 µM; AID 602248; in the data active = activation above about 15%;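 note: untransfected CHO-K1 host cells lacking M1 receptor as counterscreen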
CHO-K1 Ca antag: counter-screen for M1 antagonists: effect in parental CHO-K1 cells; AID 602250; 360,000 tested, 0.6% active; ATP-induced calcium, Fluo-8 fluorescence; inhibition, % at 3 µM;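 active = inhibition above a per-plate cutoff, the plate's mean sample inhibition plus 3 SD, cut at about 24% in these data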;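 note: 0% = DMSO plus EC80 ATP and 100% = DMSO alone without ATP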
The depositor's hits bear a star.

SMILES	M5 antag	CHRM5 agonist	CHO-K1 Ca PAM	M5 PAM	CHO-K1 Ca ag	CHO-K1 Ca antag
Cc1noc(C)c1S(=O)(=O)N1CCN(c2ccccc2)CC1	3	-3	12	-1	0	-4
CC(C)Oc1ccc(C2C(C#N)=C(N)Oc3c2oc(CO)cc3=O)cc1 (stereo unspecified)	3	0	19	5	15*	2
Cc1onc(-c2ccccc2)c1NC(=O)Nc1ccc(OC(F)F)cc1	9	0	-6	-8	25*	10
CCOc1ccc(-n2ccnc(SCC(=O)Nc3cccc(OC)c3)c2=O)cc1	4	1	-2	-4	1	2
C=CCNC(=S)Nc1ccc(OC(F)F)c(Cl)c1	29*	3	-11	-14	11	2
C=CCn1c(C)cc(C(=O)CSc2nc3ccccc3[nH]2)c1C	20	11	-8	-23	18*	2
CCSc1nc2ccccc2c(=O)n1C1CCOC(C)(C)C1 (stereo unspecified)	-5	-1	31	-2	1	-15
Cc1ccc(-c2cc(C(=O)Nc3cnn(C45CC6CC(CC(C6)C4)C5)c3)no2)cc1	-3	2	8	4	0	-9
COC(=O)c1ccc(CNC(=O)c2cc(S(=O)(=O)NCc3ccccc3)ccc2C)cc1	-1	2	-11	-2	3	24*
COc1cccc(N(C(=O)c2cccs2)c2nc3ccccc3s2)c1	-3	-1	-9	-2	0	26*
CCCCn1c(Cc2ccccc2)n[nH]c1=S	39*	-7	-6	-19	0	4
COc1cc(/C=C2\SC(=S)N(Nc3ccccc3)C2=O)ccc1O	29*	29*	8	-11	27*	24*
CCOc1ccc(C(=O)NCC(C)CN(C)C)cc1OCC (stereo unspecified)	18	-2	-5	22*	0	10
C=CCNC(=O)c1cccc(OC2CCN(CC(C)(C)C)CC2)c1	-7	-6	4	7	0	1
Cc1nc2cc(NS(=O)(=O)c3cccc(F)c3)ccc2s1	7	1	9	0	2	-19
CN(C(=O)c1ccc(NC(=O)C2CCCN(C(=O)OC(C)(C)C)C2)cc1)C1CCCCC1 (stereo unspecified)	15	4	-1	-5	1	-9
O=S(=O)(c1cccs1)N1CN(Cc2ccco2)c2nc3ccccc3nc21	0	4	10	8	1	-11
O=C(NNC(=O)C1CC(=O)N(Cc2ccccc2)C1)c1ccc(Br)cc1 (stereo unspecified)	29*	-5	-26	-7	0	16
CCN(Cc1ccccc1)C(=O)CN1C(=O)NC2(CC(C)CC(C)(C)C2)C1=O (stereo unspecified)	-1	-1	-3	-1	2	-10
O=C(Nc1ccc(-c2nc3ccc(NC(=O)c4cccs4)cc3[nH]2)cc1)c1cccs1	27*	0	4	-14	2	6
O=C(Cc1ccccc1[N+](=O)[O-])N/N=C/c1cccnc1	7	-1	10	-2	0	-7
COC(=O)CSc1nc2ccc(NC(=O)CSc3nnnn3Cc3ccccc3)cc2s1	13	-4	9	-36	3	14
O=C(Cn1c2ccccc2c(=O)c2ccccc21)Nc1ccccc1F	0	-1	6	-1	0	0
OC(C#CCN1CCCCC1)(c1ccccc1)c1ccccc1	100*	-21	18	-36	2	-9
FC(F)Oc1ccc(NC(=S)NC2CCCCCCC2)cc1	34*	1	0	-12	14	8
SMILES	M5 antag	CHRM5 agonist	CHO-K1 Ca PAM	M5 PAM	CHO-K1 Ca ag	CHO-K1 Ca antag
CC(C)(C)OC(=O)C[C@@H]1C/C=C\C[C@@H](CC(=O)N(CCO)Cc2ccccc2)C(=O)N[C@@H](c2ccccc2)COC1=O	29*	0	-1	-26	4	-3
CCc1ccc(N2C(=O)/C(=C/c3cccs3)N(CC(=O)OC)C2=S)cc1	6	1	-9	-6	0	-2
CC(=O)c1ccc(S(=O)(=O)NCCC(=O)NC2CCN(Cc3ccccc3)CC2)cc1	3	-1	-11	19*	0	-7
CCC(CC)C(=O)NCCc1cc2ccc(OC)cc2[nH]c1=O	7	-2	18	1	1	-9
COc1cc(/C=C(\C#N)c2nc3ccccc3s2)cc([N+](=O)[O-])c1O	0	7	7	0	1	14
CC(=O)c1cccc(N=c2scc(-c3ccc(S(=O)(=O)N4CCOCC4)cc3)n2CCO)c1	19	9	-6	-17	10	32*
O=C(Nc1ccc(N2CCOCC2)cc1)Nc1ccc(Cl)c(Cl)c1	39*	15	-16	-24	13	33*
CC(Oc1ccc2c3c(c(=O)oc2c1)CCCC3)C(=O)NC1CC(C)(C)NC(C)(C)C1 (stereo unspecified)	-10	-2	8	3	0	0
Fc1ccc(NC(=S)NCCc2ccc(Cl)cc2)cc1	19	2	11	-13	7	5
CCOC(=O)Nc1oc2ccccc2c(=O)c1CN1CCOCC1	11	3	8	-10	2	2
CCOc1ccccc1N1CCN(C(=S)NCc2ccc(Cl)cc2)CC1	20	3	13	-15	18*	-3
COC(=O)CCC(=O)Nc1ccc(S(=O)(=O)N2CCCCCC2)cc1	-7	-1	24	19*	1	-11
O=C(CCCc1ccccc1)NCCCc1ccccc1	8	-1	-17	2	0	1
CCCNC(=O)C1CCN(S(=O)(=O)c2c(C)noc2/C=C\c2ccc(OC)cc2)CC1	3	1	19	-5	0	2
COc1cc(/C=C2\SC(=S)N(NC(=O)c3ccc(O)cc3)C2=O)ccc1O	24	60*	-21	-20	23*	13
CCC(C(=O)Nc1ccc(C)cc1)c1ccccc1 (stereo unspecified)	7	-2	8	-2	1	-8
CC1(CCc2ccc3c(c2)OCO3)NC(=O)c2ccccc2N1 (stereo unspecified)	2	-3	22	0	1	-7
Fc1cccc(NC(=S)NCCc2ccccc2)c1	5	2	6	-7	5	11
CN1CCCCC1(C)C(=O)NCc1ccc(F)cc1 (stereo unspecified)	10	-2	-12	-5	0	25*
CC(=O)NCC1CCCN(C(=O)c2oc3c(F)cccc3c2C)C1 (stereo unspecified)	14	-4	13	-4	1	-7
O=C(COC(=O)CCC(=O)c1ccc(Cl)cc1)NCC1CCCO1 (stereo unspecified)	6	-2	-1	-5	0	0
Cc1cc(=O)oc2cc(OC(C)C(=O)NC3CCN(Cc4ccccc4)CC3)ccc12 (stereo unspecified)	-12	-2	-14	8	0	-5

From PubChem
